Active and inactive are the calls of the source. No cut-off for these calls is given here.
Assays:
[1] = target: T1, D(4) dopamine receptor (Homo sapiens, UniProt P21917); experiment: Agonist activity at human D4.4 receptor in HEK293 cells coexpressing G-alpha-qo5 by FLIPR; assay type: functional, cell-based
T1 sequence (P21917 whole entry): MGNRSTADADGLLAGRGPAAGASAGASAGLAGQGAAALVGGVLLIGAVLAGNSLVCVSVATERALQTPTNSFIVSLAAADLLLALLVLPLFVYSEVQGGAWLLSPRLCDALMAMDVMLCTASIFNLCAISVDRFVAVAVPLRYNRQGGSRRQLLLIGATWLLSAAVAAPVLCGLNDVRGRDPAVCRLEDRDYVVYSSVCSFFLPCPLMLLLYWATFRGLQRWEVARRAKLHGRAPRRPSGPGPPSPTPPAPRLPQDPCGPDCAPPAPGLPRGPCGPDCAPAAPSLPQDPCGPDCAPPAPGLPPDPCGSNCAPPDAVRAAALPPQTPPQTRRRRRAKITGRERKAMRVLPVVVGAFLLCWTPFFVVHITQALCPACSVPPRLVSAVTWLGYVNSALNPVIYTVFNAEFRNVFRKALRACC

[2] = target: T2, D(4) dopamine receptor (Homo sapiens) (UniProt P21917); experiment: Activity at human D4.4 receptor in HEK293 cells co-expressing Galphaqo5 by FLIPR; assay type: functional, cell-based; conditions: filed as partial agonist
T2 sequence (whole entry): T1 sequence (P21917 whole entry)

[3] = target: T2, D(4) dopamine receptor (Homo sapiens); experiment: Agonist activity at human D4.4 receptor in HEK293 cells coexpressing G-alpha-qo5 by FLIPR upto 10 uM; assay type: functional, cell-based
[4] = Agonist activity at ferret D4 receptor in HEK293 cells coexpressing G-alpha-qo5 by FLIPR; assay type: functional, cell-based, Mustela putorius furo; conditions: Mustela putorius
Summary of the method: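 HEK cells cotransfected with ferret D4 receptor and chimeric G protein Gqo5, with receptor activation read as a calcium flux signal on FLIPR. EC50 is the concentration giving half-maximal activation.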

[5] = Bioavailability in Sprague-Dawley rat at 1 mg/kg, po; assay type: ADME, organism-based; conditions: in vivo
Summary of the method: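 Single 1 mg/kg dose given iv, sc or orally to Sprague-Dawley rats, dogs and monkeys; plasma concentrations followed over time (mean ± SEM, n = 3). Cmax, AUC, half-life, clearance and bioavailability calculated from the curves.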

[6] = Agonist activity at ferret D4 receptor in HEK293 cells coexpressing G-alpha-qo5 by FLIPR relative to dopamine; assay type: functional, Mustela putorius furo
[7] = test system: Rattus norvegicus; experiment: Proerectile activity in rat measured as incidence of penile erection at 0.1 umol/kg, sc; assay type: functional
Summary of the method: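 Conscious male rats were given a single subcutaneous injection and observed for penile erections over the following 60 min. The read-out was the incidence of erections, expressed as % of animals ± SEM (n = 12–32 animals per group), with significance tested against controls. The value is the maximal incidence at the maximally effective dose.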

SMILES	EC50 [1] [nM]	also measured
O=C(CN1CCC(c2cccc[n+]2[O-])CC1)Nc1cccc(F)c1	160	–
Cc1cc(C(=O)NCN2CCC(c3cccc[n+]3[O-])CC2)ccc1F	50	–
Cc1cc(C(=O)NCN2CCC(c3cccc[n+]3[O-])CC2)ccc1Cl	2460	–
Cc1cccc(NC(=O)CN2CCC(c3cccc(F)c3)CC2)c1	512	–
COc1cc(C(=O)NCN2CCC(c3cccc[n+]3[O-])CC2)ccc1Cl	159	–
O=C(NCN1CCC(c2cccc[n+]2[O-])CC1)c1ccc(OC(F)(F)F)c(Cl)c1	170	–
Cc1cccc(NC(=O)CN2CCC(c3ccc(O)cc3)CC2)c1	70	Activity [2]: Partial agonist
CSc1cccc(NC(=O)CN2CCC(c3cccc[n+]3[O-])CC2)c1	100	–
N#Cc1cccc(C(=O)NCN2CCC(c3cccc[n+]3[O-])CC2)c1	840	–
O=C(CN1CCC(c2cccc[n+]2[O-])CC1)Nc1cccc(OC(F)(F)F)c1	135	–
COc1cccc(C)c1NC(=O)CN1CCC(c2ccccn2)CC1	40	–
Cc1cc(NC(=O)CN2CCC(c3cccc[n+]3[O-])CC2)ccc1F	18	–
Cc1cccc(NC(=O)CN2CCC(c3ccccc3C)CC2)c1	340	–
Cc1cccc(C(=O)NCN2CCC(c3nccs3)CC2)c1	9.8	–
O=C(CN1CCC(c2cccc[n+]2[O-])CC1)Nc1cccc(C(F)(F)F)c1	76	–
Cc1cccc(NC(=O)CN2CCC(c3ccccc3C#N)CC2)c1	8	–
O=C(NCN1CCC(c2cccc[n+]2[O-])CC1)c1ccc(F)c(Cl)c1	63	–
Cc1cccc(NC(=O)CN2CCC(c3ccc(F)cc3)CC2)c1	–	Activity [3]: inactive
NCCc1ccc(O)c(O)c1 [DOPAMINE]	–	EC50 [4]: 2.7 nM
Cc1cc(Cl)cc(C)c1NC(=O)CN1CCC(c2ccccn2)CC1	240	–

SMILES	EC50 [1] [nM]	also measured
Cc1cc(C)cc(C(=O)NCN2CCC(c3cccc[n+]3[O-])CC2)c1	90	–
c1ccc(N2CCN(Cc3nc4ccccc4[nH]3)CC2)nc1	–	Activity [2]: Partial agonist
Cc1ccc(C(=O)NCN2CCC(c3cccc[n+]3[O-])CC2)cc1C	38	–
CCc1cccc(NC(=O)CN2CCC(c3cccc[n+]3[O-])CC2)c1	95	–
[O-][n+]1ccccc1C1CCN(Cc2nc3ccccc3[nH]2)CC1	54	Activity [2]: Partial agonist
Cc1cccc(NC(=O)CN2CCC(c3ccccc3F)CC2)c1	1	–
Cc1cccc(NC(=O)CN2CCC(c3ncccc3C#N)CC2)c1	36	–
COc1ccc(C2CCN(CC(=O)Nc3cccc(C)c3)CC2)cc1	–	Activity [3]: inactive
Cc1cc(C)cc(NC(=O)CN2CCC(c3cccc[n+]3[O-])CC2)c1	52	–
CN1CCc2cccc3c2[C@H]1Cc1ccc(O)c(O)c1-3 [APOMORPHINE]	–	EC50 [4]: 1.5 nM; Efficacy [6]: 84%; Activity [7]: 91%
O=C(CN1CCC(c2cccc[n+]2[O-])CC1)Nc1ccc(F)cc1	85	–
Cc1cccc(NC(=O)CN2CCC(c3nccs3)CC2)c1	1	–
C=Cc1cccc(C(=O)NCN2CCC(c3cccc[n+]3[O-])CC2)c1	68	–
O=C(NCN1CCC(c2cccc[n+]2[O-])CC1)c1ccccn1	3150	–
COc1ccccc1C1CCN(CC(=O)Nc2cccc(C)c2)CC1	420	–
O=C(CN1CCC(c2cccc[n+]2[O-])CC1)Nc1ccccc1F	270	–
Cc1cccc(NC(=O)CN2CCC(c3cccc(O)c3)CC2)c1	8	Activity [2]: Partial agonist
COc1cccc(C)c1NC(=O)CN1CCC(c2cccc[n+]2[O-])CC1	340	–
Cc1ccc(Cl)cc1NC(=O)CN1CCC(c2cccc[n+]2[O-])CC1	126	–

Further lines, with some results ahead:

EC50 [1] [nM]	SMILES	also measured
346	Cc1cccc(C)c1NC(=O)CN1CCC(c2cccc[n+]2[O-])CC1	–
115	O=C(NCN1CCC(c2cccc[n+]2[O-])CC1)c1ccc2ccccc2c1	–
180	O=C(CN1CCC(c2cccc[n+]2[O-])CC1)Nc1cccc(Cl)c1Cl	–
45	O=C(NCN1CCC(c2cccc[n+]2[O-])CC1)c1cc(Cl)cc(Cl)c1	–
555	CC(C)Oc1cccc(NC(=O)CN2CCC(c3cccc[n+]3[O-])CC2)c1	–
685	COc1cccc(C(=O)NCN2CCC(c3cccc[n+]3[O-])CC2)c1C	–
103	O=C(CN1CCC(c2cccc[n+]2[O-])CC1)Nc1ccc(F)cc1F	–
324	CCOc1cccc(C(=O)NCN2CCC(c3cccc[n+]3[O-])CC2)c1	–
85	Cc1ccc(C(=O)NCN2CCC(c3cccc[n+]3[O-])CC2)cc1C(F)(F)F	–
170	Cc1cccc(NC(=O)CN2CCC(c3ccccc3)CC2)c1	–
473	O=C(CN1CCC(c2cccc[n+]2[O-])CC1)Nc1ccc(F)cc1C(F)(F)F	–
346	Cc1ccc(Cl)c(NC(=O)CN2CCC(c3cccc[n+]3[O-])CC2)c1Cl	–
360	O=C(CN1CCC(c2cccc[n+]2[O-])CC1)Nc1cccc(-c2ccccc2)c1	–
1290	O=C(NCN1CCC(c2cccc[n+]2[O-])CC1)c1cnccc1Cl	–
3.8	Cc1cccc(NC(=O)CN2CCC(c3ccc(O)cn3)CC2)c1	bioavailability [5]: 0%
66	Cc1cc(Br)ccc1NC(=O)CN1CCC(c2cccc[n+]2[O-])CC1	–
62	O=C(CN1CCC(c2cccc[n+]2[O-])CC1)Nc1cccc(Cl)c1	–
532	O=C(NCN1CCC(c2cccc[n+]2[O-])CC1)c1ccccc1	Activity [2]: Partial agonist
60	Cc1cccc(Cl)c1NC(=O)CN1CCC(c2ccccn2)CC1	–
160	O=C(CN1CCC(c2cccc[n+]2[O-])CC1)Nc1cc(Cl)cc(Cl)c1	–
145	O=C(CN1CCC(c2ccccn2)CC1)Nc1c(Cl)cc(Cl)cc1Cl	–
111	CCc1cccc(C)c1NC(=O)CN1CCC(c2ccccn2)CC1	–
12	c1ccc(C2CCN(Cc3nc4ccccc4[nH]3)CC2)nc1	–
294	O=C(CN1CCC(c2cccc[n+]2[O-])CC1)NC1CCCCC1	Activity [2]: Partial agonist

Reference: ChEMBL document CHEMBL1137302 (J Med Chem, 2006)
